Measurements reported in ChEMBL document CHEMBL1146203, “Acridone-based inhibitors of inosine 5'-monophosphate dehydrogenase: discovery and SAR leading to the identification of N-(2-(6-(4-ethylpiperazin-1-yl)pyridin-3-yl)propan-2-yl)-2- fluoro-9-oxo-9,10-dihydroacridine-3-carboxamide (BMS-566419)” (J Med Chem, 2007).
Calls of active or inactive are those of the source. The rule behind the calls is not given here.

Experiments:
CCRF-CEM = assay: Inhibition of CEM cell proliferation; format: functional, cell-based; details: Homo sapiens
In short: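 Human CEM T-lymphoblasts grown in RPMI 1640 with 10% heat-inactivated FBS and penicillin/streptomycin. Seeded at 3000 cells/well with 0.5% DMSO; compounds tested in triplicate from 10 µM top concentration in 3-fold dilutions.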

[1] = biological target: Inosine-5'-monophosphate dehydrogenase 2 (Homo sapiens, UniProt P12268); assay: Inhibition of human IMPDH2
PBMC = assay: Inhibition of T cell proliferation in PBMC cells; format: functional, cell-based; details: Homo sapiens
In short: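 Human PBMCs isolated from heparinized whole blood by density gradient and plated at 5 × 10^4 cells/well in RPMI 1640 with 10% FBS. Stimulated with anti-CD3 OKT3 (200 ng/mL) plus soluble anti-CD28 (1 µg/mL). Compounds tested in triplicate from 3.3 µM in 3-fold dilutions with 0.5% DMSO for 72 h.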

Serum = assay: Protein binding in serum; format: ADME, cell-free; details: human
Cytochrome P450 3A4 = Cytochrome P450 3A4 (Homo sapiens, UniProt P08684); assay: Inhibition of CYP3A4; format: ADME
Cytochrome P450 3A4, sequence (P08684 whole entry): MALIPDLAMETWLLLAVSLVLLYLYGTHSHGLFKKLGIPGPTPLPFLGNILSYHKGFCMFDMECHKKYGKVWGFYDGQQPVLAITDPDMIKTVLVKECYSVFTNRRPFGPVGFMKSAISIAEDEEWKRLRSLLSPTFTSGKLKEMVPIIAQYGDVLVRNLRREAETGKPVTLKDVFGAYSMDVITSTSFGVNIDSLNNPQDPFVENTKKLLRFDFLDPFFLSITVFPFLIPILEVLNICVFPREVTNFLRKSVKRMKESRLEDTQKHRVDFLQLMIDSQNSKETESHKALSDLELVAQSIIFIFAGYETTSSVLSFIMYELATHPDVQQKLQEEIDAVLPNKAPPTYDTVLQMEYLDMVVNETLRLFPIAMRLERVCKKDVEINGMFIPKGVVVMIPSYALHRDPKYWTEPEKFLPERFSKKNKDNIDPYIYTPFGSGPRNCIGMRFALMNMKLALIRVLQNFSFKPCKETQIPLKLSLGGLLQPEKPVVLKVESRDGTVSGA
In short: (§1)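 Inhibition measured against isolated CYP enzymes.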

[2] = Lipophilicity, log P of the compound; format: physicochemical; details: octanol/water
[3] = Permeability across Caco-2 cells; format: ADME, cell-based; details: human, read-out: permeability
[4] = Cmax in rat at 10 mg/kg, po; format: ADME, organism-based; set-up: dose 10 mg/kg, route oral; details: in vivo
In short: (§2)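 Rat and cynomolgus monkey PK: oral dose 10 mg/kg and iv dose 2 mg/kg; oral vehicle 60% PEG400/40% HCl at pH 3. Cmax, Tmax and AUC taken from the oral arm; T1/2, MRT, Cl and Vss from the iv arm; Fpo calculated. Values are the mean ± SD of three animals.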

[5] = Cmax in cynomolgus monkey at 10 mg/kg, po; format: ADME, organism-based, Macaca fascicularis; set-up: dose 10 mg/kg, route oral; details: in vivo; in short: as §2
Rattus norvegicus [6] = assay: Tmax in rat at 10 mg/kg, po; format: ADME, organism-based; set-up: dose 10 mg/kg, route oral; details: in vivo; in short: as §2
[7] = AUC in rat at 10 mg/kg, po; format: ADME, organism-based; set-up: dose 10 mg/kg, route oral; details: plasma; in short: as §2
[8] = AUC in cynomolgus monkey at 10 mg/kg, po; format: ADME, organism-based, Macaca fascicularis; set-up: dose 10 mg/kg, route oral; details: plasma; in short: as §2
[9] = Half life in rat at 2 mg/kg, iv; format: ADME, organism-based; set-up: dose 2 mg/kg, route intravenous; details: in vivo; in short: as §2
[10] = Half life in cynomolgus monkey at 2 mg/kg, iv; format: ADME, organism-based, Macaca fascicularis; set-up: dose 2 mg/kg, route intravenous; details: in vivo; in short: as §2
[11] = Mean residence time in rat at 2 mg/kg, iv; format: ADME, organism-based; set-up: dose 2 mg/kg, route intravenous; details: in vivo; in short: as §2
[12] = Mean residence time in cynomolgus monkey at 2 mg/kg, iv; format: ADME, organism-based, Macaca fascicularis; set-up: dose 2 mg/kg, route intravenous; details: in vivo; in short: as §2
[13] = Volume of distribution at steady state in rat at 2 mg/kg, iv; format: ADME, organism-based; set-up: dose 2 mg/kg, route intravenous; details: in vivo, read-out: Vdss; in short: as §2
[14] = Volume of distribution at steady state in cynomolgus monkey at 2 mg/kg, iv; format: ADME, organism-based, Macaca fascicularis; set-up: dose 2 mg/kg, route intravenous; details: in vivo, read-out: Vdss; in short: as §2
[15] = Bioavailability in rat at 10 mg/kg, po; format: ADME, organism-based; details: in vivo; in short: as §2
Rattus norvegicus [16] = assay: Efficacy against Freund's complete adjuvant-induced arthritis in Lewis rat assessed as inhibition of paw swelling at 10 mg/kg, po after 21 days; format: functional, organism-based; set-up: dose 10 mg/kg
In short: (§3)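 Male Lewis rats; arthritis induced by subcutaneous Freund's complete adjuvant at the tail base. Oral dosing once daily for 21 days from day 0, in 60% PEG400/40% 0.01 N HCl vehicle; 8 rats per group. Hind paw volume was measured by plethysmometry at baseline and over three weeks, and the increase above baseline was calculated. Groups were compared with vehicle by Student's t test.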

Rattus norvegicus [17] = assay: Efficacy against Freund's complete adjuvant-induced arthritis in Lewis rat assessed as inhibition of paw swelling at 25 mg/kg, po after 21 days; format: functional, organism-based; set-up: dose 25 mg/kg; in short: as §3
Rattus norvegicus [18] = assay: Efficacy against Freund's complete adjuvant-induced arthritis in Lewis rat assessed as inhibition of paw swelling at 50 mg/kg, po after 21 days; format: functional, organism-based; set-up: dose 50 mg/kg; in short: as §3
[19] = Clearance in rats at 2 mg/kg, iv; format: ADME, organism-based; set-up: dose 2 mg/kg, route intravenous; details: rat, in vivo; in short: as §2
[20] = Clearance in cynomolgus monkey at 2 mg/kg, iv; format: ADME, organism-based, Macaca fascicularis; set-up: dose 2 mg/kg, route intravenous; details: in vivo; in short: as §2
Cytochrome P450 2C9 = Cytochrome P450 2C9 (Homo sapiens, UniProt P11712); assay: Inhibition of CYP2C9; format: ADME; in short: as §1
Cytochrome P450 2C9, sequence (P11712 whole entry): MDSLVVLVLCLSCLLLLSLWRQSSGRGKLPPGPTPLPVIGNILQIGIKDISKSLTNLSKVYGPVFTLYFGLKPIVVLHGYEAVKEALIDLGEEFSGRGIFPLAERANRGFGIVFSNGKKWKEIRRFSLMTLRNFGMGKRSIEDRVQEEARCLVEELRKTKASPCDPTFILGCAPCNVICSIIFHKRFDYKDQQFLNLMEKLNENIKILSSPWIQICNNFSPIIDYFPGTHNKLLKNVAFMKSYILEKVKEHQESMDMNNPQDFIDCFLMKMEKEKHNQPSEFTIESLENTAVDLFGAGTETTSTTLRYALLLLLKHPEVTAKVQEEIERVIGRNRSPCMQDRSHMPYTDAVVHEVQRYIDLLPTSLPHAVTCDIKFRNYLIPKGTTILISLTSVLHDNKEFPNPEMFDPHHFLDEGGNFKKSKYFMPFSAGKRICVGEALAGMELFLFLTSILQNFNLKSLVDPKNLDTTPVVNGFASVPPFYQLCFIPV

Cytochrome P450 1A2 = biological target: T1, Cytochrome P450 1A2 (Homo sapiens, UniProt P05177); assay: Inhibition of CYP1A2; format: ADME; in short: as §1
T1 sequence (P05177 whole entry): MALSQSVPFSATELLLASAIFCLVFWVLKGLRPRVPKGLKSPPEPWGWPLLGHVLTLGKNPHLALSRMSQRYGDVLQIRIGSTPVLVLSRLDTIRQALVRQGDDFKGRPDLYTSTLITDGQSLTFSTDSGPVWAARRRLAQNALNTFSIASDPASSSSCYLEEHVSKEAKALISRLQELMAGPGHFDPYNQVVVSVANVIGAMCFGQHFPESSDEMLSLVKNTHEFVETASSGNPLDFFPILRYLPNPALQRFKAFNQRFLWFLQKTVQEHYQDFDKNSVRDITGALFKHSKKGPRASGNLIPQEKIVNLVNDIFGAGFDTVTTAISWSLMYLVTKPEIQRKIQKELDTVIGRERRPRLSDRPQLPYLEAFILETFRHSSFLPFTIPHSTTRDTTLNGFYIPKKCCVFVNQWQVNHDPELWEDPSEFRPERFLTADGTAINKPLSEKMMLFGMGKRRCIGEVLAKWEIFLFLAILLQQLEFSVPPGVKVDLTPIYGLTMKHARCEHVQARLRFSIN

Cytochrome P450 2D6 = Cytochrome P450 2D6 (Homo sapiens, UniProt P10635); assay: Inhibition of CYP2D6; format: ADME; in short: as §1
Cytochrome P450 2D6, sequence (P10635 whole entry): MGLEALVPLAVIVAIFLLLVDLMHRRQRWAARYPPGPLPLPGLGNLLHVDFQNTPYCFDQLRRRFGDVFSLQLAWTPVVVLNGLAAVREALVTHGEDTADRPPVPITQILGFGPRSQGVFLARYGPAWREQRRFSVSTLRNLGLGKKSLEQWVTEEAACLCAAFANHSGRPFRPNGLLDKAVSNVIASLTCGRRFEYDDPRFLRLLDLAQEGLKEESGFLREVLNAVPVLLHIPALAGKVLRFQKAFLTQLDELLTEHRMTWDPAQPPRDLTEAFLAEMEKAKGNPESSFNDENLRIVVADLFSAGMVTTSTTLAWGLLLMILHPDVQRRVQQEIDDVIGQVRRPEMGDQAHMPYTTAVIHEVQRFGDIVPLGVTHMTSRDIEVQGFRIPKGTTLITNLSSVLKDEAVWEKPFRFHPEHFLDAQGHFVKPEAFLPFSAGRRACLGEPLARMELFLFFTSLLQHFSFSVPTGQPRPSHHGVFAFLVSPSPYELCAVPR

Cytochrome P450 2C19 = Cytochrome P450 2C19 (Homo sapiens, UniProt P33261); assay: Inhibition of CYP2C19; format: ADME; in short: as §1
Cytochrome P450 2C19, sequence (P33261 whole entry): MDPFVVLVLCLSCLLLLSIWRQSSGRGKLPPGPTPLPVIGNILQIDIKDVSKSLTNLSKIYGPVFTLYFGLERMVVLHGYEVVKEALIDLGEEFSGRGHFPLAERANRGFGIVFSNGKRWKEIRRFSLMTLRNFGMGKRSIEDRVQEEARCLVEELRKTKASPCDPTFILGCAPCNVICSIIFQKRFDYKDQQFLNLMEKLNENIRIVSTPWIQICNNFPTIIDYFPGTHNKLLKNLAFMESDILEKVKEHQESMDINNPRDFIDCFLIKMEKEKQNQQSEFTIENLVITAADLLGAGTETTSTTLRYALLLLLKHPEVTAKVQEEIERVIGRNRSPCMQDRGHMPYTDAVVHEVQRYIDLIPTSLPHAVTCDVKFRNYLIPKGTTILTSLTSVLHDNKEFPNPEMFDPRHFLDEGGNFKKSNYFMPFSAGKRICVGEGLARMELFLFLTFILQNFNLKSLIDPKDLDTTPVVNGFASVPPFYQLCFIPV

[21] = Bioavailability in cynomolgus monkey at 10 mg/kg, po; details: in vivo
Rattus norvegicus [22] = assay: Efficacy against Freund's complete adjuvant-induced arthritis in Lewis rat assessed as inhibition of paw swelling at 15 mg/kg, po after 21 days; format: functional, organism-based; set-up: dose 15 mg/kg
In short: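 Adjuvant arthritis induced by subcutaneous Freund's complete adjuvant at the tail base in male Lewis rats. Oral dosing once daily for 21 days from day 0, vehicle 60% PEG400/40% 0.01 N HCl, 8 rats per group. Hind paw volume measured by plethysmometry at baseline and over three weeks; increase above baseline calculated; Student's t test against the vehicle group.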

Rattus norvegicus [23] = species on record: Rattus norvegicus; assay: Gastrointestinal toxicity in Lewis rat adjuvant arthritis model; format: organism-based; details: in vivo
In short: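 Lewis rats in the adjuvant arthritis setting were given escalating oral daily doses for up to 14 days. Animals were monitored for diarrhea and weight loss, with gross examination and histopathology (crypt cell necrosis) used to define the maximum tolerated dose for GI toxicity.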

[24] = Therapeutic index for gastrointestinal toxicity in Lewis rat adjuvant arthritis model; details: read-out: TI
In short: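 GI therapeutic index in the rat adjuvant arthritis model, calculated as the ratio of exposure (AUC) at the maximum tolerated dose for GI toxicity to the AUC at the lowest efficacious dose.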

What does the source list for `CC(C)(NC(=O)c1ccc2c(=O)c3ccccc3[nH]c2c1)c1cccnc1`?
IC50 (CCRF-CEM): 2200 nM; IC50 [1]: 42 nM; IC50 (PBMC): 590 nM

Which results are given for `CC(C)(NC(=O)c1ccc2c(=O)c3ccccc3[nH]c2c1)c1ccccn1`?
IC50 (CCRF-CEM): 2200 nM; IC50 [1]: 53 nM

What does the source list for `CCN1CCN(c2ccc(C(C)(C)NC(=O)c3cc4[nH]c5ccccc5c(=O)c4cc3F)cn2)CC1`?
IC50 (CCRF-CEM): 770 nM; IC50 [1]: 17 nM; IC50 (PBMC): 220 nM; Activity (Serum): 92%; IC50 (Cytochrome P450 3A4): 13000 nM; logP [2]: 2.5; Papp [3]: 32 ×10⁻⁶ cm/s; Cmax [4]: 0.41 µM; Cmax [5]: 26 µM; Tmax (Rattus norvegicus [6]): 4 h; AUC [7]: 5.2 µM·h; AUC [8]: 102 µM·h; half-life [9]: 3.6 h; half-life [10]: 4 h; MRT [11]: 4.4 h; MRT [12]: 5.5 h; Vd [13]: 7.4 L/kg; Vd [14]: 1.1 L/kg; bioavailability [15]: 43%; Activity (Rattus norvegicus [16]): Active; Activity (Rattus norvegicus [17]): Active; Activity (Rattus norvegicus [18]): Active; clearance [19]: 29 mL/min/kg; clearance [20]: 3.4 mL/min/kg; IC50 (Cytochrome P450 2C9): > 20000 nM; IC50 (Cytochrome P450 1A2): > 20000 nM; IC50 (Cytochrome P450 2D6): > 20000 nM; IC50 (Cytochrome P450 2C19): 19000 nM; bioavailability [21]: 88%

What does the source list for `CC(C)(NC(=O)c1cc2[nH]c3ccccc3c(=O)c2cc1F)c1ccc(N2CCOCC2)nc1`?
IC50 (CCRF-CEM): 660 nM; IC50 [1]: 20 nM; IC50 (PBMC): 210 nM

What does the source list for `COc1cc(C(C)(C)NC(=O)c2cc3[nH]c4ccccc4c(=O)c3cc2F)cnc1N1CCOCC1`?
IC50 (CCRF-CEM): 810 nM; IC50 [1]: 20 nM; IC50 (PBMC): 320 nM

What does the source list for `CN(C)S(=O)(=O)c1ccc(C(C)(C)NC(=O)c2cc3[nH]c4ccccc4c(=O)c3cc2F)cc1`?
IC50 (CCRF-CEM): 660 nM; IC50 [1]: 10 nM; IC50 (PBMC): 200 nM

With `COc1c(C)c2c(c(O)c1C/C=C(\C)CCC(=O)OCCN1CCOCC1)C(=O)OC2` [MYCOPHENOLATE MOFETIL] as the compound, how does the Activity (Rattus norvegicus [22]) read?
The Activity was “Active”.

What about the Activity (Rattus norvegicus [23]) of the same compound?
The Activity was “Active”.

And the selectivity ratio [24]?
The selectivity ratio was 6.9.

Which IC50 (CCRF-CEM) does the source give for `CC(C)(NC(=O)c1cc2[nH]c3ccccc3c(=O)c2cc1F)c1ccccc1` here?
The IC50 was 830 nM.

And the IC50 [1]?
Its IC50 is 11 nM.

And the IC50 (PBMC)?
The IC50 was 220 nM.

Which IC50 [1] does the source give for `C[C@H](NC(=O)c1ccc2c(=O)c3ccccc3[nH]c2c1)c1ccccc1` here?
Its IC50 is 431 nM.

For `CC(C)(NC(=O)c1cc2[nH]c3ccccc3c(=O)c2cc1F)c1cccc(S(C)(=O)=O)c1`, which IC50 (CCRF-CEM) is on record?
The IC50 was 580 nM.

And the IC50 [1]?
Its IC50 is 12 nM.

What about the IC50 (PBMC) of the same compound?
The IC50 was 280 nM.

For `CC(C)(NC(=O)c1cc2[nH]c3ccccc3c(=O)c2cc1F)c1ccccn1`, which IC50 (CCRF-CEM) is on record?
The IC50 was 1000 nM.

And the IC50 [1]?
Its IC50 is 29 nM.

For `CN(C)CCOc1ccc(C(C)(C)NC(=O)c2cc3[nH]c4ccccc4c(=O)c3cc2F)cc1`, which IC50 (CCRF-CEM) is on record?
The IC50 was 560 nM.

And the IC50 [1]?
The IC50 was 20 nM.

And the IC50 (PBMC)?
The IC50 was 210 nM.

With `Cc1ccc(C(C)(C)NC(=O)c2cc3[nH]c4ccccc4c(=O)c3cc2F)cn1` as the compound, how does the IC50 (CCRF-CEM) read?
The IC50 was 750 nM.

What about the IC50 [1] of the same compound?
Its IC50 is 23 nM.

And the IC50 (PBMC)?
The IC50 was 270 nM.
